Reference: ChEMBL document CHEMBL5360562 (Eur J Med Chem, 2023)

Key:
Escherichia coli [1] = assay: Potentiation of Clarithromycin antibacterial activity against Escherichia coli ATCC 25922 assessed as clarithromycin MIC at 3 uM incubated for 16 hrs by broth microdilution method; format: functional
Acinetobacter baumannii [2] = assay: Potentiation of rifampicin antibacterial activity against Acinetobacter baumannii AB5075 assessed as rifampicin MIC at 7.5 uM incubated for 16 hrs by broth microdilution method; format: functional
In short: (§1)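 A. baumannii AB5075 6 h day cultures in CAMHB subcultured to 5×10^5 CFU/mL; adjuvant added from 10 mM DMSO stock at fixed concentration, then rifampicin (DMSO) twofold serially diluted in adjuvant-containing broth. Antibiotic-alone and adjuvant-alone control lanes.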

[3] = Therapeutic index, ratio of IC50 for antiproliferative against human HepG2 cells assessed as reduction in cell viability to MIC for potentiation of Clarithromycin antibacterial activity against Acinetobacter baumannii […] assessed as clarithromycin MIC; format: toxicity, cell-based; conditions: read-out: TI
Acinetobacter baumannii [4] = assay: Potentiation of Clarithromycin antibacterial activity against Acinetobacter baumannii AB3785 assessed as clarithromycin MIC at 10 uM incubated for 16 hrs by broth microdilution method; format: functional
Acinetobacter baumannii [5] = assay: Potentiation of Azithromycin antibacterial activity against Acinetobacter baumannii AB5075 assessed as azithromycin MIC at 30 uM incubated for 16 hrs by broth microdilution method; format: functional
Escherichia coli [6] = assay: Potentiation of Clarithromycin antibacterial activity against Escherichia coli ATCC 25922 assessed as clarithromycin MIC at 2.5 uM incubated for 16 hrs by broth microdilution method; format: functional
In short: (§2)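 Checkerboard-style potentiation by broth microdilution. 6 h day cultures in CAMHB diluted to 5×10^5 CFU/mL. Adjuvant added from 10 mM DMSO stock at fixed concentration throughout. […] Controls: antibiotic alone, adjuvant alone, media only. Incubated stationary at 37 °C for 16 h. MIC is lowest concentration with no visible growth; fold reduction taken against the antibiotic-alone lane.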

[7] = Antiproliferative against human HepG2 cells assessed as reduction in cell viability incubated for 24 hrs by XTT assay; format: toxicity, cell-based
Acinetobacter baumannii [8] = assay: Potentiation of Clarithromycin antibacterial activity against Acinetobacter baumannii AB5711 assessed as clarithromycin MIC at 10 uM incubated for 16 hrs by broth microdilution method; format: functional
Acinetobacter baumannii [9] = assay: Potentiation of Clarithromycin antibacterial activity against Acinetobacter baumannii AB5075 assessed as clarithromycin MIC at 10 uM incubated for 16 hrs by broth microdilution method; format: functional
Acinetobacter baumannii [10] = assay: Potentiation of erythromycin antibacterial activity against Acinetobacter baumannii AB5075 assessed as erythromycin MIC at 20 uM incubated for 16 hrs by broth microdilution method; format: functional
Acinetobacter baumannii [11] = assay: Potentiation of Clarithromycin antibacterial activity against Acinetobacter baumannii AB5075 assessed as clarithromycin MIC at 7.5 uM incubated for 16 hrs by broth microdilution method; format: functional
Acinetobacter baumannii [12] = assay: Potentiation of erythromycin antibacterial activity against Acinetobacter baumannii AB5075 assessed as erythromycin MIC at 5 uM incubated for 16 hrs by broth microdilution method; format: functional
Acinetobacter baumannii [13] = assay: Potentiation of rifampicin antibacterial activity against Acinetobacter baumannii AB5075 assessed as rifampicin MIC at 5 uM incubated for 16 hrs by broth microdilution method; format: functional; in short: as §1
Pseudomonas aeruginosa [14] = assay: Potentiation of Clarithromycin antibacterial activity against Pseudomonas aeruginosa PAO1 assessed as clarithromycin MIC at 20 uM incubated for 16 hrs by broth microdilution method; format: functional; in short: as §2
Acinetobacter baumannii [15] = assay: Potentiation of Azithromycin antibacterial activity against Acinetobacter baumannii AB5075 assessed as azithromycin MIC at 7.5 uM incubated for 16 hrs by broth microdilution method; format: functional
Acinetobacter baumannii [16] = assay: Potentiation of erythromycin antibacterial activity against Acinetobacter baumannii AB5075 assessed as erythromycin MIC at 10 uM incubated for 16 hrs by broth microdilution method; format: functional
Escherichia coli [17] = assay: Potentiation of Clarithromycin antibacterial activity against Escherichia coli ATCC 25922 assessed as clarithromycin MIC at 3.75 uM incubated for 16 hrs by broth microdilution method; format: functional
Acinetobacter baumannii [18] = assay: Potentiation of Clarithromycin antibacterial activity against Acinetobacter baumannii AB5075 assessed as fold reduction in clarithromycin MIC at 10 uM incubated for 16 hrs by broth microdilution method; format: functional; in short: as §2
Acinetobacter baumannii [19] = assay: Potentiation of Clarithromycin antibacterial activity against Acinetobacter baumannii AB5075 assessed as clarithromycin MIC at 2.5 uM incubated for 16 hrs by broth microdilution method; format: functional
Pseudomonas aeruginosa [20] = assay: Potentiation of Clarithromycin antibacterial activity against Pseudomonas aeruginosa PAO1 assessed as clarithromycin MIC at 30 uM incubated for 16 hrs by broth microdilution method; format: functional
Acinetobacter baumannii [21] = assay: Potentiation of Clarithromycin antibacterial activity against Acinetobacter baumannii AB5674 assessed as clarithromycin MIC at 10 uM incubated for 16 hrs by broth microdilution method; format: functional
Acinetobacter baumannii [22] = assay: Potentiation of Clarithromycin antibacterial activity against Acinetobacter baumannii AB5075 assessed as clarithromycin MIC at 30 uM incubated for 16 hrs by broth microdilution method; format: functional
Acinetobacter baumannii [23] = assay: Potentiation of Azithromycin antibacterial activity against Acinetobacter baumannii AB5075 assessed as azithromycin MIC at 20 uM incubated for 16 hrs by broth microdilution method; format: functional
Acinetobacter baumannii [24] = assay: Potentiation of rifampicin antibacterial activity against Acinetobacter baumannii AB5075 assessed as rifampicin MIC at 20 uM incubated for 16 hrs by broth microdilution method; format: functional
Acinetobacter baumannii [25] = assay: Potentiation of Clarithromycin antibacterial activity against Acinetobacter baumannii AB5075 assessed as reduction in clarithromycin MIC at 20 uM incubated for 16 hrs by broth microdilution method; format: functional
[26] = Stability of compound in human plasma assessed as parent compound remaining measured at 4 hrs; format: ADME, cell-free
In short: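 Compound at 20 μM final in human plasma (from 10 mM DMSO stock), 37 °C; aliquots at 0, 30, 60, 120, 240 min quenched in internal standard in 1:1 ACN/MeOH, centrifuged, supernatant analysed by UPLC-MRM. Peak-area ratio to internal standard expressed as % parent remaining relative to 0 min; half-life calculated.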

[27] = Metabolic stability in human liver microsomes assessed as parent compound remaining in presence of NADPH measured at 1 hr by UV-UPLC analysis; format: ADME, Microsome
Acinetobacter baumannii [28] = assay: Potentiation of Azithromycin antibacterial activity against Acinetobacter baumannii AB5075 assessed as azithromycin MIC at 5 uM incubated for 16 hrs by broth microdilution method; format: functional
Acinetobacter baumannii [29] = assay: Potentiation of erythromycin antibacterial activity against Acinetobacter baumannii AB5075 assessed as erythromycin MIC at 30 uM incubated for 16 hrs by broth microdilution method; format: functional
Klebsiella pneumoniae = assay: Antibacterial activity against Klebsiella pneumoniae ATCC BAA-2146 assessed as inhibition of bacterial growth incubated for 16 hrs by broth microdilution method; format: functional
In short: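 Standalone MIC by broth microdilution. 6 h day cultures in cation-adjusted Mueller-Hinton broth (CAMHB) diluted to 5×10^5 CFU/mL. Compound added from 10 mM DMSO stock to 200 μM (highest concentration), then twofold serial dilution. Incubated stationary at 37 °C for 16 h.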

Acinetobacter baumannii [30] = assay: Potentiation of erythromycin antibacterial activity against Acinetobacter baumannii AB5075 assessed as erythromycin MIC at 7.5 uM incubated for 16 hrs by broth microdilution method; format: functional

Compound: Cl.Cl.Nc1nc(-c2ccc(NC(=O)Nc3cccc(-c4c[nH]c(N)n4)c3F)cc2F)c[nH]1
- MIC (Escherichia coli [1]): 4 µg/mL
- MIC (Acinetobacter baumannii [2]): 0.015 µg/mL
- selectivity ratio [3]: 287
- MIC (Acinetobacter baumannii [4]): ≤ 0.062 µg/mL
- MIC (Acinetobacter baumannii [5]): ≤ 0.062 µg/mL
- MIC (Escherichia coli [6]): 32 µg/mL
- IC50 at 24 h [7]: 208 µg/mL
- MIC (Acinetobacter baumannii [8]): ≤ 0.062 µg/mL
- MIC (Acinetobacter baumannii [9]): ≤ 0.062 µg/mL
- MIC (Acinetobacter baumannii [10]): ≤ 0.062 µg/mL
- MIC (Acinetobacter baumannii [11]): ≤ 0.062 µg/mL
- MIC (Acinetobacter baumannii [12]): 0.5 µg/mL
- MIC (Acinetobacter baumannii [13]): 0.125 µg/mL
- MIC (Pseudomonas aeruginosa [14]): 16 µg/mL
- MIC (Acinetobacter baumannii [15]): 0.5 µg/mL
- MIC (Acinetobacter baumannii [16]): ≤ 0.062 µg/mL
- MIC (Escherichia coli [17]): 0.125 µg/mL
- fold change (FC) (Acinetobacter baumannii [18]): >=512
- MIC (Acinetobacter baumannii [19]): 0.125 µg/mL
- MIC (Pseudomonas aeruginosa [20]): 0.5 µg/mL
- MIC (Acinetobacter baumannii [21]): ≤ 0.062 µg/mL
- MIC (Acinetobacter baumannii [22]): ≤ 0.062 µg/mL
- MIC (Acinetobacter baumannii [23]): ≤ 0.062 µg/mL
- MIC (Acinetobacter baumannii [24]): 0.001 µg/mL
- fold change (FC) (Acinetobacter baumannii [25]): >=512
- MIC (Acinetobacter baumannii [25]; Acinetobacter baumannii, AB5075): ≤ 0.062 µg/mL
- Stability [26]: 76%
- Stability [27]: 87%
- MIC (Acinetobacter baumannii [28]): 1 µg/mL
- MIC (Acinetobacter baumannii [29]): ≤ 0.062 µg/mL
- MIC (Klebsiella pneumoniae): > 200 µM
- MIC (Acinetobacter baumannii [30]): 0.25 µg/mL
